One data set is filed under the species Rattus norvegicus. Kind of data set: Intrinsic activity at rat MT2 receptor expressed in CHO-Galpha16 cells assessed as Ca2+ mobilization after 20 mins by FLIPR assay relative to agomelatine. It is filed as cell-based. In outline:
(§1)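 CHO-Galpha16 cells expressing rat MT1 or MT2, plated 24 h ahead, loaded with Fluo4-AM (1.5 final) plus pluronic acid in HBSS/20 mM HEPES/0.1% BSA pH 7.4 with 2.5 mM probenecid, 1 h at 37 °C, then washed. Ca2+ read by FLIPR. Agonist mode: 15 s baseline, compound added, 3 min read. Antagonist mode: compound preincubated 20 min at room temperature, then melatonin at EC80, 3 min read.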
Background: Calcium assays in cells follow changes in intracellular calcium, usually with a dye or a luminescent sensor.

Data set [1] relates to CHO-Galpha16. Kind of data set: Intrinsic activity at rat MT1 receptor expressed in CHO-Galpha16 cells assessed as Ca2+ mobilization after 20 mins by FLIPR assay relative to ramelteon. The format is cell-based. An outline of the steps:
as §1

Data set [2] can be described thus: Binding affinity to rat MT1 receptor expressed in CHO-Galpha16 cells assessed as Ca2+ mobilization after 20 mins by FLIPR assay. The format is cell-based. In outline:
as §1

Data set [3] in a line: Binding affinity to rat MT2 receptor expressed in CHO-Galpha16 cells assessed as Ca2+ mobilization after 20 mins by FLIPR assay. It is filed as cell-based. In outline: as §1
A short description of data set [4]: Displacement of [3H]melatonin from rat MT2 receptor expressed in CHO-Galpha16 cells. The format is cell-based. In outline:
(§2)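 Rat MT1 or MT2 membranes from CHO-Galpha16 cells incubated with [3H]-melatonin (0.5 nM final, 80 Ci/mmol) in 50 mM Tris/HCl pH 7.4, 5 mM MgCl2. Nonspecific binding defined with excess melatonin. Stopped by rapid GF/B filtration with five ice-cold washes. Ki from IC50 via Cheng–Prusoff.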
Background: Loss of bound radioactivity is the signal in a displacement assay; it reports binding, not function.

Data set [5] in a line: Displacement of [3H]melatonin from rat MT1 receptor expressed in CHO-Galpha16 cells. It is filed as cell-based. In outline: as §2
The test system of data set [6] is CHO-Galpha16. In words: Inhibition of rat MT1 receptor expressed in CHO-Galpha16 cells relative to control. It is filed as cell-based. Set-up: concentration or dose not given beside the values. Particulars: dose or concentration not given here. An outline of the steps:
as §1

In data set [7] the test system is Liver microsomes. In words: Intrinsic clearance in human liver microsome at 1 uM by LC/MS analysis. The format is ADME. In outline:
(§3)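 Compound at 1 µM incubated with liver microsomes (0.5 mg/mL protein) and an NADPH-regenerating system, sampled at 0, 5, 15, 30 and 60 min. Quenched, centrifuged supernatants analysed by LC/MS for remaining parent to estimate T1/2.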
(Microsomes from liver hold many membrane-bound enzymes, among them those of drug oxidation.)

Data set [8] has as its system Liver microsomes. In words: Intrinsic clearance in rat liver microsome at 1 uM by LC/MS analysis. The format is ADME. In outline: as §3

What is called EC50 is the midpoint of the concentration-response curve. As for `COc1ccccc1C1CCN(C(=O)C2CC2)CC1`, the Intrinsic activity in the data set listed under Rattus norvegicus is 3%; in the data set on CHO-Galpha16 [1] it was 2%. Moreover, the 50% effective concentration (EC50) in data set [2] and in [3] was above 10000 nM each time.
The Ki is the equilibrium dissociation constant of an inhibitor or competing ligand from its target. Turning to `COc1ccc2[nH]cc(CCNC(C)=O)c2c1` [MELATONIN], the Ki amounted to 0.58 nM in data set [4] and 0.99 nM in data set [5]. Besides, the Intrinsic activity in the data set filed under Rattus norvegicus and in the data set with CHO-Galpha16 [1] was 97% in each case. The concentration for a half-maximal effect (EC50) in data set [2] was 0.56 nM; in data set [3], 1.1 nM.
As for `COc1cccc(C2CCN(C(=O)C3CCCC3)CC2)c1`, the Intrinsic activity in the data set listed under Rattus norvegicus is 74%; in the data set on CHO-Galpha16 [1] it was 67%. For the same molecule, the EC50 was determined as 210 nM in data set [2] and 110 nM in [3].
Consider `COc1cccc(N2CC(NC(=O)C3CC3)Cc3ccccc32)c1` (racemic), for which the Ki in data set [4] was 6.7 nM; in data set [5] it was 75 nM. Also, the values for the Intrinsic activity in the data set filed under Rattus norvegicus and with CHO-Galpha16 [1] were 35% and 84%, respectively. In addition, the results for the EC50 in [2] and in [3] were 170 nM and 50 nM, respectively.
On to `Cc1cccc(C2CCN(C(=O)C3CC3)CC2)c1`, for which the Intrinsic activity stood at 15% in the data set listed under Rattus norvegicus and 0.4% in the data set on CHO-Galpha16 [1]. Moreover, the concentration giving a half-maximal response (EC50) in data set [2] and in data set [3] was above 10000 nM in each case.
Turning to `CCOc1cccc(C2CCN(C(=O)C3CC3)CC2)c1`, the results for the Ki in [4] and in [5] were 4100 nM and 5700 nM, respectively.
For the molecule `COc1cccc(C2CCN(C(=O)[C@H]3C[C@@H]3C)CC2)c1`, the Ki was 35 nM in data set [4] and 150 nM in data set [5]. The Intrinsic activity was determined as 65% in the data set listed under Rattus norvegicus and 19% in the data set on CHO-Galpha16 [1]. In addition, the EC50 amounted to 610 nM in data set [2] and 140 nM in data set [3].
`COc1cccc(C2CCN(C(=O)C3CCCCC3)CC2)c1`: the Intrinsic activity in the data set filed under Rattus norvegicus was found to be 36%; with CHO-Galpha16 [1], 42%. Moreover, the EC50 in [2] amounted to 7500 nM; in data set [3], 2800 nM.
For `COc1cccc(C2CCN(C(=O)C3CCC3)CC2)c1`, the Ki in data set [4] is 67 nM; in [5], 140 nM. Further, the Intrinsic activity in the data set listed under Rattus norvegicus turned out to be 62%; with CHO-Galpha16 [1], 52%. Moreover, the EC50 in data set [2] came to 380 nM; in data set [3] it was 200 nM.
Consider `COc1cccc(C2CCN(C(=O)C(C)C)CC2)c1`, for which the results for the Ki in [4] and in data set [5] were 31 nM and 160 nM, respectively. For the same molecule, the Intrinsic activity in the data set listed under Rattus norvegicus is 76%; with CHO-Galpha16 [1] it was 87%. In addition, the half-maximal effective concentration (EC50) in data set [2] turned out to be 98 nM; in data set [3], 19 nM.
For `COc1cccc(C2CCN(C(C)=O)CC2)c1`, the Intrinsic activity in the data set listed under Rattus norvegicus worked out at 19%; in the data set with CHO-Galpha16 [1], 6%. In addition, the concentration for a half-maximal effect (EC50) in [2] and in data set [3] was above 10000 nM in each case.
One may read the inhibition as the change of the read-out against control, counted positive when it falls. As a reminder, the IC50 is the concentration needed to halve the response being measured. Take `O=C(N[C@H]1CCCN(c2cccc(OC(F)(F)F)c2)C1)C1CC1`: the inhibition in the data set with CHO-Galpha16 [6] amounted to 95%. Moreover, the inhibition constant (Ki) in [4] was 66 nM; in data set [5] it was 190 nM. Also, the Intrinsic activity in the data set listed under Rattus norvegicus turned out to be 53%; in the data set on CHO-Galpha16 [1] it was 1%. Also, the EC50 in data set [2] is above 10000 nM; in [3] it was 12 nM. In addition, the IC50 in [5] was 2100 nM.
Regarding `O=C(C1CC1)N1CCC(c2cccc(O)c2)CC1`, the Intrinsic activity amounted to 23% in the data set filed under Rattus norvegicus and 96% with CHO-Galpha16 [1]. The EC50 in [2] is above 10000 nM; in data set [3], 3600 nM.
Turning to `COc1ccc(C2CCN(C(=O)C3CC3)CC2)cc1`, the inhibition constant Ki in [4] stood at 870 nM; in data set [5] it was 1100 nM. In addition, the Intrinsic activity came out at 94% in the data set listed under Rattus norvegicus and 58% with CHO-Galpha16 [1]. Further, the EC50 was above 10000 nM in [2] and 5000 nM in data set [3].
As for `COc1cccc(C2CCN(C(=O)c3ccccc3)CC2)c1`, the results for the Ki in [4] and in [5] were 110 nM and 650 nM, respectively. The Intrinsic activity in the data set filed under Rattus norvegicus amounted to 60%; in the data set with CHO-Galpha16 [1], 12%. The figures for the EC50 in [2] and in data set [3] were above 10000 nM and 4400 nM, respectively.
As for `CCC(CC)C(=O)N1CCC(c2cccc(OC)c2)CC1`, the Intrinsic activity in the data set filed under Rattus norvegicus is 35%; with CHO-Galpha16 [1] it was 32%. In addition, the EC50 in data set [2] was determined as 2300 nM; in data set [3], 790 nM.
Taken in the same sequence, the figures for `COc1cccc(C2CCN(C(=O)C3CC3(C)C)CC2)c1` (stereo unspecified) were 30%, 33%, 640 nM and 147 nM.
Take `COc1cccc(C2CCN(C(=O)CC(C)C)CC2)c1`: the Intrinsic activity in the data set filed under Rattus norvegicus turned out to be 35%; in the data set with CHO-Galpha16 [1] it was 39%. Further, the EC50 in data set [2] was 1700 nM; in data set [3] it was 1800 nM.
For the molecule `CCC(=O)N1CCC(c2cccc(OC)c2)CC1`, the Ki in [4] was determined as 150 nM; in data set [5], 810 nM. For the same molecule, the Intrinsic activity in the data set filed under Rattus norvegicus is 66%; in the data set with CHO-Galpha16 [1], 31%. Besides, the EC50 in data set [2] is 1300 nM; in data set [3] it was 42 nM.
For `CC(C)Oc1cccc(C2CCN(C(=O)C3CC3)CC2)c1`, the figures for the Intrinsic activity in the data set listed under Rattus norvegicus and in the data set on CHO-Galpha16 [1] were 10% and 9%, respectively. In addition, the EC50 in data set [2] and in [3] was above 10000 nM each time.
In the data set on CHO-Galpha16 [6], `COc1cccc(-c2cccc(NC(=O)C3CC3)n2)c1` had an inhibition of 41%. In addition, the Ki is 83 nM in [4] and 1500 nM in data set [5]. The Intrinsic activity worked out at 57% in the data set listed under Rattus norvegicus and 15% with CHO-Galpha16 [1]. The results for the concentration for a half-maximal effect (EC50) in [2] and in [3] were above 10000 nM and 1200 nM, respectively. This molecule also displayed an IC50 in data set [5] of 3800 nM.
For `COc1ccc(C2CCN(C(C)=O)CC2)cc1`, the values for the inhibition constant Ki in data set [4] and in data set [5] were 360 nM and 4700 nM, respectively. Further, the Intrinsic activity in the data set filed under Rattus norvegicus was found to be 140%; in the data set on CHO-Galpha16 [1] it was 34%. The EC50 was found to be 1700 nM in data set [2] and 3400 nM in [3].
In the case of `COc1cc(N2CCC[C@H](NC(=O)C3CC3)C2)ccc1Cl`, the clearance stood at 45 µL/min/mg in the data set with Liver microsomes [7] and 199 µL/min/mg with Liver microsomes [8]. For the same molecule, the values for the inhibition constant (Ki) in data set [4] and in data set [5] were 2.1 nM and 1.2 nM, respectively. Besides, the Intrinsic activity was determined as 65% in the data set filed under Rattus norvegicus and 73% with CHO-Galpha16 [1]. The half-maximal effective concentration (EC50) in data set [2] is 0.74 nM; in data set [3], 2.3 nM.
As for `O=C(N[C@H]1CCCN(c2cccc(OC(F)F)c2)C1)C1CC1`, the clearance in the data set on Liver microsomes [7] worked out at 48 µL/min/mg; in the data set with Liver microsomes [8], 485 µL/min/mg. The molecule also showed an inhibition in the data set with CHO-Galpha16 [6] of 96%. In addition, the figures for the Ki in [4] and in [5] were 44 nM and 410 nM, respectively. For the same molecule, the Intrinsic activity in the data set listed under Rattus norvegicus was 57%; in the data set on CHO-Galpha16 [1] it was 21%. In addition, the EC50 was determined as 390 nM in [2] and 4.2 nM in data set [3]. Moreover, the IC50 in [5] stood at 870 nM.
Turning to `COc1cccc(N2CCCC2CNC(=O)C2CC2)c1` (racemic), the Ki in data set [4] amounted to 3.3 nM; in [5], 21 nM. Besides, the Intrinsic activity in the data set filed under Rattus norvegicus was 98%; in the data set with CHO-Galpha16 [1], 89%. The figures for the EC50 in data set [2] and in data set [3] were 18 nM and 2.5 nM, respectively.

The record behind these values is ChEMBL document CHEMBL1667823, “Design and synthesis of 4-arylpiperidinyl amide and N-arylpiperdin-3-yl-cyclopropane carboxamide derivatives as novel melatonin receptor ligands” (Bioorg Med Chem Lett, 2011).
